Assay results as given in PMC5161541 (Nuclear medicine and biology, 2016).
Where two headings read alike, the source gives them in different places.

Tests used:
[1] = molecular target: sites labeled by [125I]-E-IA-BF-PIPZE (σ1 receptors) (Mus musculus, UniProt O55242); type: binding
σ1 receptors [2] = molecular target: T1, σ1 receptors (Mus musculus, UniProt O55242); conditions: 100 μmol / kg, i.p.; cited from earlier work
σ1 receptors [3] = molecular target: T1, σ1 receptors; test: In vivo specific binding and blocking by pretreatment with σ receptor ligands; conditions: for adverse effects or abnormal behaviors: mice
σ1 receptors [4] = molecular target: T1, σ1 receptors; test: Regional brain distribution with blocking pretreatments; type: in vivo, CD-1 mouse; conditions: 2.5 μmol / kg i.v., 60 min, nine regions
[5] = molecular target: Kappa (κ) opioid receptor (Cavia porcellus, UniProt P41144); test: Secondary site spot test, [3H]-U69593; type: binding, guinea pig
[6] = molecular target: Delta (δ) opioid receptor (Mus musculus, UniProt P32300); test: Secondary site spot test, [3H]-Naltrindole; type: binding
σ2 receptors = molecular target: T2, σ2 receptors (Mus musculus, UniProt Q8VD00); test: Competition binding against [3H]-DTG with PTZ mask in mouse brain membranes
T2 sequence (Q8VD00 1-176): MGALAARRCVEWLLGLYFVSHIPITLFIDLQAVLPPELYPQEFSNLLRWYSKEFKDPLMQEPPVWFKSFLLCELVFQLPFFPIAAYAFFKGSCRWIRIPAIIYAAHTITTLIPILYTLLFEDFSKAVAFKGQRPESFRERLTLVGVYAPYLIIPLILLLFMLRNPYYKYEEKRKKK

Mu (μ) opioid receptor = Mu (μ) opioid receptor (Cavia porcellus, UniProt A0ACM8Q262); test: Secondary site spot test, [3H]-DAMGO; type: binding, guinea pig
DAT = DAT (Mus musculus, UniProt Q61327); test: Secondary site spot test, [125I]-RTI-121; type: binding
σ1 receptors [7] = molecular target: T1, σ1 receptors; test: Competition binding against [3H]-PTZ in mouse brain membranes
NET = NET (Mus musculus, UniProt O55192); test: Secondary site spot test, [3H]-Nisoxetine; type: binding
SERT = SERT (Mus musculus, UniProt Q60857); test: Secondary site spot test, [3H]-Paroxetine; type: binding
[8] = molecular target: vesicular acetylcholine transporter (VAChT); conditions: read-out: apparent affinity for VAChT in vitro; cited from earlier work
σ1 receptors [9] = conditions: cited from earlier work
[10] = molecular target: cannabinoid receptor type 2 (CB2); conditions: cited from earlier work
cerebral σ1 receptors = conditions: over 30 h, SPECT; cited from earlier work
σ1 receptors [11] = molecular target: T1, σ1 receptors; type: binding
σ1 receptors [12] = molecular target: T1, σ1 receptors; test: "Hot" saturation binding in mouse brain membranes
In short: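 "Hot" saturation: mouse brain membranes incubated with increasing radioligand concentrations until steady-state binding. Non-specific binding determined in parallel at each concentration with a competing non-radioactive ligand. Specific binding fitted by nonlinear regression to the one-site mass-action equation to give Kd and Bmax. Bound/Free expressed as (fmol/mg protein)/nM for the Scatchard plot. Single experiment.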

[13] = TCA protein precipitation assay of plasma protein binding; type: in vitro ADME, mouse; conditions: for Protein Binding: mouse plasma, 37 °C, 30 min, TCA precipitation, n = 9
In short: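 Radioiodinated test compound incubated in commercial mouse plasma at 37 °C for 30 min. Proteins then precipitated with cold 10% TCA / 5% HCl to measure protein-bound radioactivity.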

σ1 receptors [14] = molecular target: T1, σ1 receptors; test: Calculated binding potential; conditions: single trial, protein assumed 5% of brain tissue
In short: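 The Scatchard Y-intercept, as Bound/Free in (fmol/mg protein)/nM from the in vitro mouse brain membrane saturation experiment, was converted to tissue-concentration units assuming protein is 5% of brain tissue. This gave binding potential for a single trial.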

[15] = Radiometabolite analysis of tissue extracts and urine by HPLC; type: in vivo, CD-1 mouse; conditions: for Radiometabolites Whole Brain, 60 min: mouse, in vivo
In short: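 Organs from i.v.-dosed mice, given more radioactivity than in pharmacokinetic studies, counted and homogenized in methanol/acetonitrile/water containing DTG (100 μM). Homogenates centrifuged, with a radioactivity balance taken for extracts and pellets. Extracts diluted with water and filtered (0.45 μm) for radio-HPLC. Urine only diluted with mobile phase and filtered.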

[16] = Lipophilicity, shake-flask n-octanol / buffer pH 7.4; type: physicochemical
In short: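 Shake-flask method: radiolabeled test compound partitioned between equal volumes of n-octanol and aqueous buffer pH 7.4, each presaturated with the other. Vortexed, then centrifuged. Each layer sampled in duplicate or triplicate and counted. Counts normalized per g or per mL, and the concentration ratio converted to Log D7.4.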

[17] = Temporal biodistribution after i.v. radioligand in CD-1 mice; type: in vivo, CD-1 mouse
In short: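 Radioligand given i.v. to male CD-1 mice, with tissues sampled from 5 min to 24 h. Uptake expressed as %ID/g. Clearance half-lives from heart and lung obtained by monoexponential decay fitting.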

[18] = 0.1 nM [125I]-E-IA-BF-PIPZE, 37 °C, 180 min, means ± SEM (n = 3 – 6)
[19] = Cheng-Prusoff, 0.1 nM [125I]-E-IA-BF-PIPZE, means ± SEM (n = 3 – 6)
[20] = 15 min, defined by BD1063 5 μmol / kg i.v.
[21] = listed as [^125I]-E-IA-BF-PIPZE

T1 sequence (O55242 whole entry): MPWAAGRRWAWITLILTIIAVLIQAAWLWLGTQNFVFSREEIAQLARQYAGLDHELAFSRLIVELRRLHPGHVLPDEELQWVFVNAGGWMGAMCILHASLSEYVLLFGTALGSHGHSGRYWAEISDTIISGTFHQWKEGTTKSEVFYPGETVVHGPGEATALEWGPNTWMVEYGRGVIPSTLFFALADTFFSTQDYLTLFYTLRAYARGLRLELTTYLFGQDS
sites labeled by [125I]-E-IA-BF-PIPZE (σ1 receptors), sequence (O55242 whole entry): as above
Mu (μ) opioid receptor, sequence (A0ACM8Q262 1-400): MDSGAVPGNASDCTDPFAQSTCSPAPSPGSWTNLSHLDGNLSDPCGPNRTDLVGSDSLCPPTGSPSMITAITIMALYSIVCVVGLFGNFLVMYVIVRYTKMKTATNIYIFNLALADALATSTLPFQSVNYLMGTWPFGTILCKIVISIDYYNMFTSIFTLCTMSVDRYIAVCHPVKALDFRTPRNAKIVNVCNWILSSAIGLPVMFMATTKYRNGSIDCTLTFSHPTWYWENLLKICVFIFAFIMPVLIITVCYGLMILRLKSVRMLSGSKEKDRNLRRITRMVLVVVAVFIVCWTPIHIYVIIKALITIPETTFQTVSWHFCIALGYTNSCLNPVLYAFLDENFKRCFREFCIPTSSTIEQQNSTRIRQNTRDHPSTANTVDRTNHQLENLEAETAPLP
DAT, sequence (Q61327 whole entry): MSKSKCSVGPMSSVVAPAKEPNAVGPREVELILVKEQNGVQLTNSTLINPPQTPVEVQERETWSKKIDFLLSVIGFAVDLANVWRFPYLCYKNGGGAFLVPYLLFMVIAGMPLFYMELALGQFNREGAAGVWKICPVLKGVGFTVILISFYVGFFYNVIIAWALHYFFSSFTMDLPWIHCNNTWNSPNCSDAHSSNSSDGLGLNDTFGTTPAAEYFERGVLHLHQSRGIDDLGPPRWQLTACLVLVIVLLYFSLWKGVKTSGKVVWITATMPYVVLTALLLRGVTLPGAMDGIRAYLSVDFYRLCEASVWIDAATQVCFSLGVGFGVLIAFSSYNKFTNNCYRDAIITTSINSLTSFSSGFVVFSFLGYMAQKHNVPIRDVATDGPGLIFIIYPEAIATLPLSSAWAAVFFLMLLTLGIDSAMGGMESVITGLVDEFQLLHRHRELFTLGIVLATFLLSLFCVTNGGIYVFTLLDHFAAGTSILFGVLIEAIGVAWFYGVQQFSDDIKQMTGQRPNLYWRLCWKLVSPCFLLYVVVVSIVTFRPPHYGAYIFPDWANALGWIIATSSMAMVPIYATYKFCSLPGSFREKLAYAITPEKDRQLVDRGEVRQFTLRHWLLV
Delta (δ) opioid receptor, sequence (P32300 whole entry): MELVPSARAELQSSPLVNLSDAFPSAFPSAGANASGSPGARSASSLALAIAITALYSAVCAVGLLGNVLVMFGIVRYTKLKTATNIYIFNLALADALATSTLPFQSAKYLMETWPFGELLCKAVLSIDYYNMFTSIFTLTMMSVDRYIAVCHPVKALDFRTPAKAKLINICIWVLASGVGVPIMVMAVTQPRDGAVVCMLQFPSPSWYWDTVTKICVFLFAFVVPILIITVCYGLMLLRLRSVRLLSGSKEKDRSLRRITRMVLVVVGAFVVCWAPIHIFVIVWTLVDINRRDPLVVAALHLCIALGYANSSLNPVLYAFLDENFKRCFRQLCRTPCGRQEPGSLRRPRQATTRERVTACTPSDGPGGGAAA
NET, sequence (O55192 whole entry): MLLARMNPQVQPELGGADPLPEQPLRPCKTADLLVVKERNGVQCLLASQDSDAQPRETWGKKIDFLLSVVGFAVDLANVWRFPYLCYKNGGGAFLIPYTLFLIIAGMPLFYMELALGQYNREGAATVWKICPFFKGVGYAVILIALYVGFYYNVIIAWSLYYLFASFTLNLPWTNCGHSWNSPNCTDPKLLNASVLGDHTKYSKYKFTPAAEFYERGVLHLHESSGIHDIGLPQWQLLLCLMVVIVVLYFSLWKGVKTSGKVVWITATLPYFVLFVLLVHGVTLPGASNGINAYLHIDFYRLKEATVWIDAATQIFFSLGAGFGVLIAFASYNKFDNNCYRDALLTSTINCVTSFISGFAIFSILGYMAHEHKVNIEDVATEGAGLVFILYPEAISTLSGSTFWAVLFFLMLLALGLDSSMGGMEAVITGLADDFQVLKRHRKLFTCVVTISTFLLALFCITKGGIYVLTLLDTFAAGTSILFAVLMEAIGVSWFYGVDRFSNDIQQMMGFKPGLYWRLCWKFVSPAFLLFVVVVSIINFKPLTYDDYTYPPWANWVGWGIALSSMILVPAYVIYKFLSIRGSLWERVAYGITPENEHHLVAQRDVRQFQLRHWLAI
Kappa (κ) opioid receptor, sequence (P41144 whole entry): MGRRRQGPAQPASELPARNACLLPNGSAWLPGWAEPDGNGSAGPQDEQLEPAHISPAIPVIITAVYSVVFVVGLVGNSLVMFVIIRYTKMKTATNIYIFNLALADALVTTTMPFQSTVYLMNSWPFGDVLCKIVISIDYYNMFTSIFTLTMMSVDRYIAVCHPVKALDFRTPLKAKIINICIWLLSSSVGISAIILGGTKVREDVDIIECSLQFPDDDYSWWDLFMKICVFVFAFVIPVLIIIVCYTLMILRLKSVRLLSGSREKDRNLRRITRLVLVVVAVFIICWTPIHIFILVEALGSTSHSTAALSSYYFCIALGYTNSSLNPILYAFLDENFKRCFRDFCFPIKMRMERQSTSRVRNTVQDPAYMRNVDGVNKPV
SERT, sequence (Q60857 whole entry): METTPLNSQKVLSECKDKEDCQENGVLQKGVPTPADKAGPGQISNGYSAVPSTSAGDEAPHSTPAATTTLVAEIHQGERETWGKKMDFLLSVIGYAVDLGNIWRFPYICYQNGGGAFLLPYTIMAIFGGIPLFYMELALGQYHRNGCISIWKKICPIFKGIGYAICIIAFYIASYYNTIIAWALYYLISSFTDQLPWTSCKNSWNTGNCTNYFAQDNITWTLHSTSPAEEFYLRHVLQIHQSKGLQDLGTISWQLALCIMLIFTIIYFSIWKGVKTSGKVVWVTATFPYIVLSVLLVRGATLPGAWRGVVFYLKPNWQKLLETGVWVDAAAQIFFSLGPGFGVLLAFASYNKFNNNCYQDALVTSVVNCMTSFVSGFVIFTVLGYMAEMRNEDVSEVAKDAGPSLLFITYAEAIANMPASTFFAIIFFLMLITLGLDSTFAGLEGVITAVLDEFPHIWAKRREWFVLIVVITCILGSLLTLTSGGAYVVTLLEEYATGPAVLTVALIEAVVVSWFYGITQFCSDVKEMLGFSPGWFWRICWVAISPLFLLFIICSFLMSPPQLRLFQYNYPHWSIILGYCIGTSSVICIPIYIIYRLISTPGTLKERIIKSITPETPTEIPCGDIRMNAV

## CC(C)=CCN1CC[C@]2(C)c3cc(O)ccc3C[C@H]1[C@H]2C [(+)-Pentazocine, (+)-pentazocine]
[1]; means ± SEM (n = 3 – 6)
  Hill (nH): 0.9 ± 0.1

## COC(=O)[C@H]1[C@@H](OC(=O)c2ccccc2)C[C@@H]2CC[C@H]1N2C [(−)-cocaine]
σ1 receptors [2]
  inhibition of [125I]-E-IA-DM-PE-PIPZE uptake: 50%

## CN1CCN(CCc2ccc(Cl)c(Cl)c2)CC1 [BD1063]
σ1 receptors [3]; 2.5 μmol / kg i.v.
  adverse effects or abnormal behaviors: No adverse effects or abnormal behaviors
σ1 receptors [3]; 60 min, blocker 2.5 μmol / kg i.v.
  radioactivity in the blood after pretreatment: 0.76 ± 0.04 %ID / g
[1]; [18]
  IC50: 13.6 ± 0.7 nM
[1]; [19]
  Ki: 9.6 ± 0.5 nM
[1]; means ± SEM (n = 3 – 6)
  Hill (nH): 1.3 ± 0.1

## COc1cc2c(cc1OC)CN(CCCCNC(=O)c1cc(Br)cc(OC)c1OC)CC2 [Br-Mach, reference compound]
σ1 receptors [4]
  reduction of radioligand uptake across brain regions: minimal but statistically significant
σ1 receptors [3]; 2.5 μmol / kg i.v., 60 min
  decrease of radioligand uptake in brain: 14%
  decrease of radioligand uptake in heart: 15%
  decrease of radioligand uptake in muscle: 24%
  inhibition of radioligand uptake in spleen, kidney, lung or liver: did not inhibit
σ1 receptors [3]; 2.5 μmol / kg i.v.
  adverse effects or abnormal behaviors: No adverse effects or abnormal behaviors
[1]; [18]
  IC50: 9850 ± 807 nM
[1]; [19]
  Ki: 6390 ± 524 nM
[1]; means ± SEM (n = 3 – 6)
  Hill (nH): 1.1 ± 0.2

## Cc1ccccc1NC(=N)Nc1ccccc1C [DTG, ditolylguanidine]
[1]
  IC50: 209 ± 14 nM
  Ki: 114 ± 7 nM
[1]; means ± SEM (n = 3 – 6)
  Hill (nH): 1.0 ± 0.1

## I/C=C/CN1CCN(CCc2ccc3c(c2)CCO3)CC1 [E-IA-BF-PE-PIPZE, (E)-1-(2-(2,3-dihydrobenzofuran-5-yl)ethyl)-4-(iodoallyl)piperazine]
σ1 receptors [4]
  reduction of radioligand uptake across brain regions: over 92%
[5]
  IC50: > 5000 nM
[5]; read-out: inhibition of specific radioligand binding, κ
  inhibition at 5 µM: ≤ 50%
[6]
  IC50: > 5000 nM
[6]; read-out: inhibition of specific radioligand binding, δ
  inhibition at 5 µM: ≤ 50%
σ1 receptors [3]; 2.5 μmol / kg i.v.
  adverse effects or abnormal behaviors: No adverse effects or abnormal behaviors
[1]
  IC50: 1.7 ± 0.2 nM
  Ki: 1.1 ± 0.1 nM
[1]; means ± SEM (n = 3 – 6)
  Hill (nH): 1.0 ± 0.1
σ2 receptors
  Ki: 74.5 ± 4.44 nM
Mu (μ) opioid receptor; read-out: IC50 Mu, [3H]-DAMGO 0.6 nM, guinea pig membranes
  IC50: > 5000 nM
Mu (μ) opioid receptor; read-out: inhibition of specific radioligand binding, μ
  inhibition at 5 µM: ≤ 50%
DAT
  IC50: > 10000 nM
DAT; read-out: inhibition of specific radioligand binding, DAT
  inhibition at 10 µM: ≤ 50%
σ1 receptors [7]
  Ki: 0.43 ± 0.03 nM
σ1 receptors [7]; [3H]-PTZ competition
  Hill slope: −1.23 ± 0.04
σ1 receptors [7]; σ2 Ki / σ1 Ki
  Selectivity: σ2/σ1 (Ki ratio): 173
NET
  IC50: > 10000 nM
NET; read-out: inhibition of specific radioligand binding, NET
  inhibition at 10 µM: ≤ 50%
SERT
  IC50: > 10000 nM
SERT; read-out: inhibition of specific radioligand binding, SERT
  inhibition at 10 µM: ≤ 50%

## COc1ccc(CCN2CCN(CCCc3ccccc3)CC2)cc1OC [SA4503, 1-[2-(3,4-dimethoxyphenyl)ethyl]-4-(3-phenylpropyl)piperazine]
[8]
  Ki: 50 nM

## COc1ccc(CCN2CCN(CCCc3ccccc3)CC2)cc1 [YZ-067]
σ1 receptors [9]
  σ1 receptor affinity relative to SA4503: improved affinity

## CCCCCCC(C)(C)c1ccc([C@@H]2C[C@H](O)CC[C@H]2CCCO)c(O)c1 [[^3H]-CP55940]
[10]
  Kd: 1.5 nM

## N#Cc1ccc(OCC2CCN(CC=CI)CC2)cc1 [[^123I]-TPCNE, [^123I]-1-(iodopropen-2-yl)-4-[(4-cyanophenoxy)methyl]piperidine]
σ1 receptors [9]; read-out: apparent affinity (Ki) for σ1 sites in vitro
  Ki: 0.67 nM

## N#Cc1ccc(OCC2CCN(CC=C[123I])CC2)cc1 [[^123I]-TPCNE, [^123I]-1-(iodopropen-2-yl)-4-[(4-cyanophenoxy)methyl]piperidine]
Cerebral σ1 receptors
  clearance from human brain: no clearance

## I/C=C/CN1CCN(CCc2ccc3c(c2)CCO3)CC1 [[^125I]-E-IA-BF-PE-PIPZE, [^125I]-(E)-1-(2-(2,3-dihydrobenzofuran-5-yl)ethyl)-4-(iodoallyl)piperazine]
σ1 receptors [7]; read-out: Sigma-1 Ki, [3H]-PTZ, mouse brain membranes, mean ± SEM, n = 4
  Ki: 0.43 nM
σ1 receptors [11]; read-out: kinetically determined Kd (koff / kon), from rate constants
  Kd: 0.042 nM

## [125I]/C=C/CN1CCN(CCc2ccc3c(c2)CCO3)CC1 [[^125I]-E-IA-BF-PE-PIPZE, [^125I]-(E)-1-(2-(2,3-dihydrobenzofuran-5-yl)ethyl)-4-(iodoallyl)piperazine]
σ1 receptors [12]; (fmol / mg protein) / nM, single experiment
  Bound / Free Y-intercept: 1942
σ1 receptors [12]; Kd 0.042 nM vs […]
  fold higher affinity from rate constants compared to saturation binding: 5.7 fold
σ1 receptors [12]; measured Kd, mouse brain membranes
  fold higher σ1 receptor affinity than [125I]-E-IA-DM-PE-PIPZE: 16 fold
σ1 receptors [12]; mouse brain membranes, 37 °C, 180 min, four trials, listed as [^125I]-E-IA-BF-PIPZE
  Bmax: 472 ± 13 fmol / mg protein
σ1 receptors [3]; [20]
  specific radioligand binding in brain: 75%
  specific radioligand binding in heart: 87%
  specific radioligand binding in lung: 87%
  specific radioligand binding in muscle: 61%
σ1 receptors [3]; 60 min, saline-treated control group
  radioactivity in the blood, controls: 0.38 ± 0.09 %ID / g
σ1 receptors [3]; mouse, in vivo, 0.5 h
  Non-Specific binding Whole Brain, 30 min: 0.89 %ID /g
  Specific binding Whole Brain, 30 min: 4.90 %ID /g
σ1 receptors [3]; mouse, in vivo, 1 h
  Non-Specific binding Whole Brain, 60 min: 0.60 %ID /g
  Specific binding Whole Brain, 60 min: 5.38 %ID /g
σ1 receptors [3]; mouse, in vivo, 4 h
  Non-Specific binding Whole Brain, 240 min: 0.34 %ID /g
  Specific binding Whole Brain, 240 min: 4.14 %ID /g
σ1 receptors [3]; ratio of %ID /g values
  Specific / Non-Specific Whole Brain, 30 min: 5.5
  Specific / Non-Specific Whole Brain, 60 min: 9.0
  Specific / Non-Specific Whole Brain, 240 min: 12
σ1 receptors [3]; ratio of %ID /g values, listed as [^125I]-E-IA-BF-PIPZE
  Specific / Non-Specific Whole Brain, 240 min: 12.2
[13]
  increase of protein binding with respect to [125I]-E-IA-DM-PE-PIPZE: 50%
  Protein Binding: 71 ± 0.3%
[13]; [21]
  Protein Binding: 71.2 ± 0.3%
σ1 receptors [11]; 0.16 nM radioligand, 37 °C
  kobs: 0.016 ± 0.002 min⁻¹
  time to steady-state binding: ~180 min
σ1 receptors [11]; 0.16 nM radioligand, 37 °C, haloperidol-initiated dissociation
  koff: 5.5e-05 ± 5e-06 s⁻¹
σ1 receptors [14]
  Binding Potential (BP): 97
[15]; 60 min
  extractable radioactivity, liver: 80%
  urinary radioactivity as polar metabolites: 99%
[15]; 60 min, 100 μCi i.v.
  radioactivity in brain tissue from intact radioligand: About 99%
[15]
  Radiometabolites Whole Brain, 60 min: 1%
[15]; [21]
  Radiometabolites Whole Brain, 60 min: 1%
[16]
  fold higher lipophilicity than [125I]-E-IA-DM-PE-PIPZE: 2.8 fold
[16]; n-octanol / buffer pH 7.4, n = 5
  Log D7.4: 2.69 ± 0.28
[17]; 5 min
  blood level: 0.31 ± 0.03 %ID / g
  radioactivity in the eye: 2.01 ± 0.13 %ID / g
[17]; 5 min, i.v., mean ± SD
  brain uptake: 6.14 ± 0.94 %ID / g
[17]; 15 min, i.v., mean ± SD
  peak brain uptake: 6.56 ± 1.23 %ID / g
[17]; 4 h
  brain uptake: 4.48 ± 0.22 %ID / g
[17]; 24 h
  blood level: 0.08 ± 0.01 %ID / g
  brain uptake: 0.76 ± 0.091 %ID / g
[17]; monoexponential decay, r^2 0.88
  clearance t½ from lung: 1.73 h
[17]; monoexponential decay, r^2 0.90
  clearance t½ from heart: 1.98 h
[17]; mouse, in vivo
  initial whole brain uptake: > 6 % injected dose / g
  uptake in heart relative to brain, higher by: 50%
  uptake in lung compared to brain: 5 fold
